Out of some 290,000 compounds screened, about 1,600 (0.55%) were called active. The entries come from a sample that favours actives as a whole. Unmarked numbers belong to inactive results.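 Rule for the calls: active = inhibition above the mean of all tested compounds plus 3 SD, set per campaign (cut at about 35% in these data); inactive = the rest.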

The test concerns Hepatitis C virus NS3 helicase. Briefly: HCV NS3 DNA unwinding blockers – biochemical, Cy5 molecular beacon fluorescence, primary screen (AID 1800).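 Note: 0% = DMSO wells and 100% = thioflavine S control wells.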 Particulars: at 10.9 µM, active compounds read high. The procedure, abridged: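 System: Hepatitis C virus NS3 helicase domain fragment enzyme | Reagent: Annealed dual-labelled DNA beacon duplex, ATP-started | Compound dosing: 10.9 µM single point, 0.8% DMSO | Incubation: 1 h reaction at 25 °C, ATP-initiated | Technique: Cy5 fluorescence | Evaluation: Percent inhibition from t60/t0 fluorescence ratio | Benchmarks: Low DMSO, high thioflavine S at 110 µM | Replication: Singlicate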
As to `O=S(=O)(Nc1ccc2nc(-c3ccco3)[nH]c2c1)c1ccccc1`, the inhibition (in general, the change of the read-out against control, counted positive when it falls) is -5.98%. With `Cc1ccccc1Nc1nnc(SCC(=O)c2cc3ccccc3o2)s1`, the inhibition is 47.4% (active).

Turning to `NC(=O)c1nsc(C(=O)N(CCCN2CCOCC2)C(C(=O)NC2CCCCC2)c2ccc(Cl)cc2)c1N` (configuration not stated), the inhibition was 13.6%. Under `O=C(Nc1ccccc1C(=O)N1CCCCC1)c1ccco1` stands 5.37%. As for `Cc1ccc(N=C2NC(=O)/C(=C/C=C/c3ccco3)S2)cc1C`, the figure is 60.8% (active). As for `COc1cc(C(=O)Nc2oc(-c3ccccc3)c(-c3ccccc3)c2C#N)cc(OC)c1OC`, the figure is -0.57%; as for `O=C1CCN(C(=S)NCCc2ccccc2)CC1`, -6.74%; as for `Cc1cccc(NC(=O)c2ccc3c(=O)n(CC4CCCO4)c(=S)[nH]c3c2)c1` (configuration not stated), -9.4%. For `CC1(C)NC(=O)N(CC(=O)Nc2cc(C(F)(F)F)cc(C(F)(F)F)c2)C1=O`, the inhibition is -6.82%. As for `O=C1/C(=C\c2ccsc2)NC(=S)N1c1ccccc1`, the figure is 11%.

For the molecule `Cc1ccc(C(=O)/C=C/Nc2ccc(S(=O)(=O)Nc3onc(C)c3C)cc2)cc1`, the inhibition is 23.3%.

In the case of `Cc1ccc(N2NC(=O)/C(=C/C=C/c3ccco3)C2=O)cc1C`, the inhibition was 31.6%. As for `Cc1ccc(N=Cc2c(O)cc(C)oc2=O)c(C)c1`, the figure is -4.71%; as for `COc1cccc(CNC(=O)c2nnn(CC(=O)Nc3cc(Cl)ccc3C)c2N)c1`, 38.7% (active); as for `Cc1ccc(-c2ccc(/C=N/NC(=O)CN3CCOCC3)o2)cc1[N+](=O)[O-]`, 6.31%. Consider `COC(=O)c1ccccc1NC(=O)C1CCN(C(=O)N2CCOc3ccccc32)CC1`, for which the inhibition was -12.1%. As for `COc1ccc(OCC(=O)Nc2nnc(-c3ccco3)s2)cc1`, the figure is 58.5% (active); as for `CCOC(=O)C1=C(O)/C(=C/c2ccc(OCC(=O)Nc3ccc(C)cc3)cc2)N=C1C`, 8.39%. Under `COC(=O)c1ccc(/C=C2/C(=O)Oc3ccccc32)cc1` stands 4.46%. Under `Cc1cc(C)n(CCC(=O)N2CCN(S(=O)(=O)c3ccc(C)c(C)c3)CC2)n1` stands -5.54%; under `CCc1cccc(C)c1N1C(=O)CN(Cc2ccccc2)C1=S`, -10.7%; under `CC(=O)Nc1ccc(NC(=O)CCCNC(=O)c2ccc(Cl)cc2)cc1`, -9.29%.

As to `COc1ccc(/C=C/C(=O)c2cc(Br)ccc(=O)c2O)cc1`, the inhibition was 45.2% (active). Under `COc1ccc(/C=C(/NC(=O)c2ccccc2)C(=O)Nc2cccc(C(=O)O)c2)cc1` stands 3.56%; under `O=C(CSCc1ccccc1)Nc1ccccc1`, -0.15%; under `Cc1cc(N2C(=O)C(=O)/C(=C(/O)c3ccc(Cl)cc3)C2c2cccc(Br)c2)no1` (configuration not stated), 24.4%. Regarding `N#C/C=C(/c1ccc(F)cc1)N1CCOCC1`, the inhibition was 40.5% (active).
